Experimental data taken from ChEMBL document CHEMBL1154375, “Novel dehydroepiandrosterone derivatives with antiapoptotic, neuroprotective activity” (J Med Chem, 2009).
Activity calls are given as the source filed them. The rule behind the calls is not given here.

Tests used:
PC-12 [1] = test: Neuroprotective activity in rat PC12 cells assessed as inhibition of serum deprivation-induced apoptosis after 24 hrs by APO Percentage apoptosis assay; assay type: functional, cell-based; conditions: PC-12, 24 h
PC-12 [2] = test: Neuroprotective activity in rat PC12 cells assessed as inhibition of serum deprivation-induced apoptosis after 24 hrs by FACS flow cytometry; assay type: functional, cell-based
Method in brief: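 PC12 cells (10^6/well) 24 h in serum-free medium with BSA plus 100 nM steroid; stained with 2 μg/mL annexin V-FITC (10 min, dark, HEPES/CaCl2 buffer pH 7.4) and propidium iodide, analysed by flow cytometry within 20 min, 10000 cells per treatment; at least four experiments in triplicate.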

[3] = target: Estrogen receptor beta (Homo sapiens) (UniProt Q92731); test: Antagonist activity at ERbeta in HEK293 cells assessed as inhibition of ERE-dependent luciferase expression at 1 uM relative to ICI-182780; assay type: functional, cell-based; design: scale not given: the % may be the effect or the level left
Chain of Estrogen receptor beta (Homo sapiens) (Q92731 whole entry): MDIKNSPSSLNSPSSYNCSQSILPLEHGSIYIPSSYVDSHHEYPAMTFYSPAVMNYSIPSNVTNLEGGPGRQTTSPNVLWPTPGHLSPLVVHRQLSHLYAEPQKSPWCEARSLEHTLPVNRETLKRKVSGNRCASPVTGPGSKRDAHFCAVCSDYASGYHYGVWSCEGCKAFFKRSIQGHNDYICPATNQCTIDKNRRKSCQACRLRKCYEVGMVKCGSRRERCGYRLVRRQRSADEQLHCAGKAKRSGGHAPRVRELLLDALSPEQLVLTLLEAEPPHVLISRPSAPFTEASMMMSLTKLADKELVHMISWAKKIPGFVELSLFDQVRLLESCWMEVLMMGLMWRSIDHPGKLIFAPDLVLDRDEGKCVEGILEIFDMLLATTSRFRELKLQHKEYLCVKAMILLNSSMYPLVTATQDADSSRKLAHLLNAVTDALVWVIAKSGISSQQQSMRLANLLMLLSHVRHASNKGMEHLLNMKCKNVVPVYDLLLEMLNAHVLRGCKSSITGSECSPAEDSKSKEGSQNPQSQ

Ishikawa = test: Induction of human Ishikawa cells growth containing endogenous ERalpha receptor at 1 uM by MTT assay relative to estradiol; assay type: functional, cell-based
Method in brief: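 Endometrial cells at 8000/well in phenol red-free MEM, 1 μg/mL insulin, 5% charcoal-stripped FBS; compound added 24 h after plating, 96 h exposure; MTT at 550 nm.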

PC-12 [4] = test: Neuroprotective activity against serum deprivation-induced apoptosis in rat PC12 cells assessed as increase in antiapoptotic protein Bcl-XL levels at 10 nM after 12 hrs by Western blot; assay type: functional, cell-based
Method in brief: (§1)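 PC12 cells cultured 12 h in serum-free medium (0.1% BSA, 10 nM haloperidol) with 10 nM steroid; total protein extracts Western blotted for Bcl-2 or Bcl-xL, band intensity by densitometry normalized to actin; % of control; three independent experiments.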

MCF7 = test: Induction of human MCF7 cells growth containing endogenous ERalpha receptor at 1 uM by MTT assay relative to estradiol; assay type: functional
Method in brief: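 Breast cancer cells at 8000/well in phenol red-free MEM, 1 μg/mL insulin, 5% charcoal-stripped FBS; after 72 h, 96 h exposure; MTT formazan at 550 nm.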

LNCaP = test: Induction of human LNCAP cells growth containing endogenous […] receptor at 1 uM by MTT assay relative to estradiol; assay type: functional, cell-based
Method in brief: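 Prostate cells at 5000/well on polylysine-coated wells in phenol red-free RPMI with 10% charcoal-stripped FBS; after 72 h, 96 h exposure; MTT at 550 nm.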

[5] = Cytotoxicity against mouse HT22 cells at 0.1 to 10 uM after 24 to 72 hrs by MTT assay; assay type: cell-based; conditions: ht-22, 10 µM
Method in brief: (§2)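 Seeded at 2×10^4 cells/mL in serum-containing medium (PC12: RPMI 1640, 10% horse serum, 5% FBS; HEK293 and HT22: DMEM, 10% FBS) for 24 h, then 0.1, 1 or 10 μM compound for 24, 48 or 72 h. MTT 5 mg/mL, 4 h, 37 °C; DMSO-dissolved formazan read at 570 nm; % of untreated control; three replicates, three experiments.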

HEK293 = test: Cytotoxicity against HEK293 cells at 0.1 to 10 uM after 24 to 72 hrs by MTT assay; assay type: cell-based; conditions: human, hek293, 10 µM; method in brief: as §2
PC-12 [6] = test: Cytotoxicity against rat PC12 cells at 0.1 to 10 uM after 24 to 72 hrs by MTT assay; assay type: cell-based; conditions: pc-12, 10 µM; method in brief: as §2
[7] = target: T1, Estrogen receptor (Homo sapiens) (UniProt P03372); test: Agonist activity at ERalpha in human MCF7:D5L cells assessed as induction of ERE-dependent luciferase expression at 1 uM relative to estradiol; assay type: functional, cell-based
T1 sequence (whole entry): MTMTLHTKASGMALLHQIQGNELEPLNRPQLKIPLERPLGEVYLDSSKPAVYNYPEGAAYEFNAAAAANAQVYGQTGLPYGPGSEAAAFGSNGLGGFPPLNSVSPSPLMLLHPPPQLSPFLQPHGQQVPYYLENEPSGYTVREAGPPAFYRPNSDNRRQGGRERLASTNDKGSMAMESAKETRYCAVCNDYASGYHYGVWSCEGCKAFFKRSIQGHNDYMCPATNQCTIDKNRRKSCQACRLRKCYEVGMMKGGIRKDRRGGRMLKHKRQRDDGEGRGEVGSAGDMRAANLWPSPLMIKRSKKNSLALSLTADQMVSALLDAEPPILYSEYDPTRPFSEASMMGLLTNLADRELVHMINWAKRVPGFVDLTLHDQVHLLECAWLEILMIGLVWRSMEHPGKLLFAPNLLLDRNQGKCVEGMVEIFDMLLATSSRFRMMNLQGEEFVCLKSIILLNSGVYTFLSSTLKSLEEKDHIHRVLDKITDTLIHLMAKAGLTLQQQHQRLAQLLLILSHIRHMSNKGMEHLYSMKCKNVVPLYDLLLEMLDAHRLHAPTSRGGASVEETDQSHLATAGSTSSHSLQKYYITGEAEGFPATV

PC-12 [8] = test: Neuroprotective activity against serum deprivation-induced apoptosis in rat PC12 cells assessed as increase in antiapoptotic protein Bcl2 levels at 10 nM after 12 hrs by Western blot; assay type: functional, cell-based; method in brief: as §1
[9] = target: T1, Estrogen receptor (Homo sapiens); test: Antagonist activity at estrogen receptor in human Ishikawa cells assessed as inhibition of ERE-dependent alkaline phosphatase levels at 1 uM relative to ICI-182780; assay type: functional, cell-based; design: scale not given: the % may be the effect or the level left
[10] = target: Estrogen receptor beta (Homo sapiens) (UniProt Q92731); test: Agonist activity at ERbeta in HEK293 cells assessed as induction of ERE-dependent luciferase expression at 1 uM relative to estradiol; assay type: functional, cell-based
[11] = Displacement of [3H]DHEA from DHEA-binding site in rat PC12 cell membranes by […] counting; design: species or system Membrane; conditions: pc-12
[12] = target: T1, Estrogen receptor (Homo sapiens); test: Antagonist activity at ERalpha in human MCF7:D5L cells assessed as inhibition of ERE-dependent luciferase expression at 1 uM relative to ICI-182780; assay type: functional, cell-based
[13] = target: T1, Estrogen receptor (Homo sapiens); test: Agonist activity at estrogen receptor in human Ishikawa cells assessed as induction of ERE-dependent alkaline phosphatase level at 1 uM relative to estradiol; assay type: functional, cell-based
PC-12 [14] = test: Neuroprotective activity in rat PC12 cells assessed as inhibition of serum deprivation-induced apoptosis at 100 nM after 24 hrs by APO Percentage apoptosis assay; assay type: functional, cell-based
Method in brief: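 PC12 cells cultured 24 h in serum-free medium with BSA and 10 nM haloperidol plus 100 nM steroid. Apoptotic cells stained with APOPercentage dye, dye released and read at 550 nm (reference 620 nm); expressed relative to serum-free control; at least four experiments in triplicate.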

PC-12 [15] = test: Induction of tyrosine hydroxylase mRNA expression in rat PC12 cells at 10 nM after 6 hrs mins by RT-PCR; assay type: functional, cell-based
Method in brief: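 PC12 cells incubated 6 h with 10 nM steroid; TH mRNA measured by RT-PCR, 33 cycles, 368 bp product on 2% agarose gel, normalized to GAPDH mRNA.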

PC-12 [16] = test: Induction of dopamine release in rat PC12 cells at 10 nM after 24 hrs mins by radioimmunoassay; assay type: functional, cell-based
Method in brief: (§3)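 PC12 cells at 10^6/well on poly(L-lysine) exposed to 10 nM steroid in serum-free medium for 5–30 min or 3–48 h; 1 mL supernatant acidified with 0.1 M HCl; dopamine measured by 125I radioimmunoassay after COMT conversion to 3-methoxytyramine and acylation. Expressed as % of untreated cells; four independent experiments.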

PC-12 [17] = test: Induction of dopamine release in rat PC12 cells at 10 nM after 10 mins by radioimmunoassay relative to control; assay type: functional; method in brief: as §3

Structure (SMILES): C[C@]12CC[C@H](O)CC1=CC[C@@H]1[C@@H]2CC[C@@]2(C)[C@H]1CC[C@]21O[C@H]1CO
- IC50 (PC-12 [1]): 99 nM
- Activity (PC-12 [2]): Active
- Activity [3]: inactive
- Activity (Ishikawa): inactive
- Activity (PC-12 [4]): Active
- Activity (MCF7): inactive
- Activity (LNCaP): inactive
- Activity [5]: Non-toxic
- Activity (HEK293): Non-toxic
- Activity (PC-12 [6]): Non-toxic
- Activity [7]: inactive
- Activity (PC-12 [8]): Active
- Activity [9]: inactive
- Activity [10]: inactive
- IC50 [11]: 0.11 nM
- Activity [12]: inactive
- Activity [13]: inactive

Structure (SMILES): C[C@]12CC[C@@](O)(CC#N)CC1=CC[C@@H]1[C@@H]2CC[C@]2(C)C(=O)CC[C@@H]12
- inhibition (PC-12 [14]): inactive

Structure (SMILES): CO[C@H]1CC[C@H]2[C@@H]3CC=C4C[C@@H](O)CC[C@]4(C)[C@H]3CC[C@]12C
- inhibition (PC-12 [14]): inactive

Structure (SMILES): C[C@@]1(O)CC[C@@]2(C)C(=CC[C@@H]3[C@@H]2CC[C@]2(C)C(=O)CC[C@@H]32)C1
- inhibition (PC-12 [14]): inactive

Structure (SMILES): CCCC[C@@]1(O)CC[C@@]2(C)C(=CC[C@@H]3[C@@H]2CC[C@]2(C)C(=O)CC[C@@H]32)C1
- inhibition (PC-12 [14]): inactive

Structure (SMILES): C[C@]12CC[C@H](O)CC1=CC[C@@H]1[C@@H]2CC[C@@]2(C)[C@H]1CC[C@]21O[C@@H]1CO
- IC50 (PC-12 [1]): 6.4 nM
- Activity (PC-12 [2]): Active
- Activity [3]: 31%
- Activity (Ishikawa): inactive
- Activity (PC-12 [4]): Active
- Activity (MCF7): inactive
- Activity (LNCaP): inactive
- Activity [5]: Non-toxic
- Activity (HEK293): Non-toxic
- Activity (PC-12 [6]): Non-toxic
- Activity (PC-12 [15]): Active
- Activity [7]: inactive
- Activity (PC-12 [8]): Active
- Activity [9]: 24%
- Activity [10]: inactive
- IC50 [11]: 18.6 nM
- Activity (PC-12 [16]): Active
- fold change (FC) (PC-12 [17]): 2
- Activity [12]: inactive
- Activity [13]: inactive

Structure (SMILES): C[C@]1(O)CC[C@@]2(C)C(=CC[C@@H]3[C@@H]2CC[C@]2(C)C(=O)CC[C@@H]32)C1
- inhibition (PC-12 [14]): inactive

Structure (SMILES): C[C@]12CC[C@H](O)CC1=CC[C@@H]1[C@@H]2CC[C@@]2(C)[C@H]1CC[C@@]21CO1
- IC50 (PC-12 [1]): 0.19 nM
- Activity (PC-12 [2]): Active
- Activity [3]: inactive
- Activity (Ishikawa): inactive
- Activity (PC-12 [4]): Active
- Activity (MCF7): 33%
- Activity (LNCaP): inactive
- Activity [5]: Non-toxic
- Activity (HEK293): Non-toxic
- Activity (PC-12 [6]): Non-toxic
- Activity (PC-12 [15]): Active
- Activity [7]: 29%
- Activity (PC-12 [8]): Active
- Activity [9]: inactive
- Activity [10]: inactive
- IC50 [11]: 0.04 nM
- Activity (PC-12 [16]): Active
- fold change (FC) (PC-12 [17]): 2
- Activity [12]: inactive
- Activity [13]: 22%

Structure (SMILES): C[C@]12CC[C@H](O)CC1=CC[C@@H]1[C@@H]2CC[C@]2(C)C(=O)CC[C@@H]12 [PRASTERONE]
- IC50 (PC-12 [1]): 0.29 nM
- IC50 [11]: 1.65 nM

Structure (SMILES): C[C@]12CC[C@@](O)(CN=[N+]=[N-])CC1=CC[C@@H]1[C@@H]2CC[C@]2(C)C(=O)CC[C@@H]12
- inhibition (PC-12 [14]): inactive

Structure (SMILES): COC[C@]1(O)CC[C@@]2(C)C(=CC[C@@H]3[C@@H]2CC[C@]2(C)C(=O)CC[C@@H]32)C1
- inhibition (PC-12 [14]): inactive
